According to ChEMBL document CHEMBL1687794, “Phenotypic and biochemical comparison of the carbapenem-hydrolyzing activities of five plasmid-borne AmpC β-lactamases” (2010):
Values after ≈ are worked out from the molar mass of the structure shown.

How the values were obtained:
[1] = Activity of Beta-lactamase DHA-1
In short: (§1)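 Enzyme source: AmpC genes cloned without native promoter under lacZ control, expressed in E. coli TOP10, purified (FOX-1 by two Q-Sepharose steps, bis-Tris pH 6.8 then Tris-HCl pH 9). Hydrolysis monitored spectrophotometrically at 30°C in 100 mM sodium phosphate pH 7.0 with cephaloridine, ertapenem, imipenem or meropenem. kcat from initial rates at saturating substrate ([S] = 100 × Km).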

[2] = Ratio of Kcat to Km for Beta-lactamase ACT-1
In short: (§2)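 Purified TOP10-expressed AmpC enzymes, assayed spectrophotometrically at 30°C, 100 mM sodium phosphate pH 7.0. Cephaloridine Km and kcat from initial rates via Eadie-Hofstee linearization. For imipenem, Ki replaced Km, measured against cephaloridine as reporter substrate. kcat from initial rates at saturating substrate ([S] = 100 × Km) using undiluted enzyme extract. Efficiency taken as kcat/Km.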

[3] = Activity of Beta-lactamase ACT-1; in short: as §1
[4] = Ratio of Kcat to Km for Beta-lactamase AmpC-B2; in short: as §2
[5] = Activity of Beta-lactamase CMY-2; in short: as §1
[6] = Activity of Beta-lactamase ACC-1
In short: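 ACC-1 cloned without its native promoter behind the lacZ promoter, expressed in E. coli TOP10 and purified. Ki, Km and kcat measured by UV spectrophotometry at 30°C in 100 mM sodium phosphate pH 7.0. Cephaloridine Km/kcat from initial rates by Eadie-Hofstee analysis. Imipenem Ki measured against cephaloridine reporter substrate; kcat from initial rates at [S] = 100 × Km.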

[7] = Ratio of Kcat to Km for Beta-lactamase FOX-1; in short: as §2
[8] = Ratio of Kcat to Km for Beta-lactamase ACC-1; in short: as §2
[9] = Ratio of Kcat to Km for Beta-lactamase CMY-2; in short: as §2
[10] = Activity of Beta-lactamase AmpC-B2; in short: as §1
[11] = Ratio of Kcat to Km for Beta-lactamase DHA-1; in short: as §2
[12] = Activity of Beta-lactamase FOX-1; in short: as §1
Escherichia coli [13] = assay: Antimicrobial activity against Escherichia coli TOP10 transformed with Escherichia coli ECB-1 plasmid carrying ACC-1 by agar dilution method; format: functional
In short: (§3)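 Agar dilution MICs on Mueller-Hinton agar, 10^4 CFU per spot, read by CLSI guidelines. Strains are wild-type E. coli TOP10, with or without a cloned ampC gene (native promoter removed, lacZ promoter-driven). Antibiotics tested: cefoxitin, cefuroxime, cefotaxime, ceftazidime, cefepime, imipenem, ertapenem, meropenem.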

Escherichia coli [14] = assay: Antimicrobial activity against OmpC/OmpF porin deficient Escherichia coli HB4 transformed with Escherichia coli EC-6 plasmid carrying AmpC-B2 by agar dilution method; format: functional
In short: (§4)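 Agar dilution on Mueller-Hinton agar, inoculum 10^4 CFU per spot, interpreted per CLSI. Host is E. coli HB4, which lacks OmpC and OmpF, with or without a cloned ampC gene under the lacZ promoter. Panel: cefoxitin, cefuroxime, cefotaxime, ceftazidime, cefepime, imipenem, ertapenem, meropenem.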

Escherichia coli [15] = assay: Antimicrobial activity against Escherichia coli TOP10 transformed with Escherichia coli EC-6 plasmid carrying AmpC-B2 by agar dilution method; format: functional; in short: as §3
Escherichia coli [16] = assay: Antimicrobial activity against Escherichia coli TOP10 transformed with Enterobacter asburiae CIP 105006 plasmid carrying ACT-1 by agar dilution method; format: functional; in short: as §3
Escherichia coli [17] = assay: Antimicrobial activity against OmpC/OmpF porin deficient Escherichia coli HB4 transformed with Escherichia coli DH10B plasmid carrying DHA-1 by agar dilution method; format: functional; in short: as §4
Escherichia coli [18] = assay: Antimicrobial activity against OmpC/OmpF porin deficient Escherichia coli HB4 transformed with Escherichia coli ECB-1 plasmid carrying ACC-1 by agar dilution method; format: functional; in short: as §4
Escherichia coli [19] = assay: Antimicrobial activity against Escherichia coli TOP10 transformed with Escherichia coli DH10B plasmid carrying DHA-1 by agar dilution method; format: functional; in short: as §3
Escherichia coli [20] = assay: Antimicrobial activity against OmpC/OmpF porin deficient Escherichia coli HB4 transformed with Escherichia coli pGLK-1 plasmid carrying FOX-1 by agar dilution method; format: functional; in short: as §4
Escherichia coli [21] = assay: Antimicrobial activity against OmpC/OmpF porin deficient Escherichia coli HB4 transformed with Enterobacter asburiae CIP 105006 plasmid carrying ACT-1 by agar dilution method; format: functional; in short: as §4
Escherichia coli [22] = assay: Antimicrobial activity against Escherichia coli TOP10 transformed with Escherichia coli ECB2 plasmid carrying CMY-2 by agar dilution method; format: functional; in short: as §3
Escherichia coli [23] = assay: Antimicrobial activity against Escherichia coli TOP10 by agar dilution method
Escherichia coli [24] = assay: Antimicrobial activity against OmpC/OmpF porin deficient Escherichia coli HB4 by agar dilution method; format: functional; in short: as §4
Escherichia coli [25] = assay: Antimicrobial activity against Escherichia coli TOP10 transformed with Escherichia coli pGLK-1 plasmid carrying FOX-1 by agar dilution method; format: functional; in short: as §3
Escherichia coli [26] = assay: Antimicrobial activity against OmpC/OmpF porin deficient Escherichia coli HB4 transformed with Escherichia coli ECB2 plasmid carrying CMY-2 by agar dilution method; format: functional; in short: as §4

SMILES | MIC (Escherichia coli [13]) [µg/mL] | MIC (Escherichia coli [14]) [µg/mL] | MIC (Escherichia coli [15]) [µg/mL] | MIC (Escherichia coli [16]) [µg/mL] | MIC (Escherichia coli [17]) [µg/mL] | MIC (Escherichia coli [18]) [µg/mL] | MIC (Escherichia coli [19]) [µg/mL] | MIC (Escherichia coli [20]) [µg/mL] | MIC (Escherichia coli [21]) [µg/mL] | MIC (Escherichia coli [22]) [µg/mL] | MIC (Escherichia coli [23]) [µg/mL] | MIC (Escherichia coli [24]) [µg/mL] | MIC (Escherichia coli [25]) [µg/mL] | MIC (Escherichia coli [26]) [µg/mL] | further results
O=C(Cc1cccs1)N[C@@H]1C(=O)N2C(C(=O)[O-])=C(C[n+]3ccccc3)CS[C@H]12 | – | – | – | – | – | – | – | – | – | – | – | – | – | – | Km [1]: 330 µM; kcat [1]: 196 s⁻¹; kcat/Km [2]: 1.14e+06 M⁻¹ s⁻¹; Km [3]: 420 µM; kcat [3]: 481 s⁻¹; kcat/Km [4]: 250000 M⁻¹ s⁻¹; Km [5]: 125 µM; kcat [5]: 412 s⁻¹; Km [6]: 420 µM; kcat [6]: 140 s⁻¹; kcat/Km [7]: 360000 M⁻¹ s⁻¹; kcat/Km [8]: 330000 M⁻¹ s⁻¹; kcat/Km [9]: 3.3e+06 M⁻¹ s⁻¹; Km [10]: 950 µM; kcat [10]: 240 s⁻¹; kcat/Km [11]: 595000 M⁻¹ s⁻¹; Km [12]: 630 µM; kcat [12]: 228 s⁻¹
CO/N=C(\C(=O)N[C@@H]1C(=O)N2C(C(=O)[O-])=C(C[N+]3(C)CCCC3)CS[C@H]12)c1csc(N)n1 [CEFEPIME] | 0.125 (≈ 0.26 µM) | 1 (≈ 2.08 µM) | 0.06 (≈ 0.125 µM) | 0.25 (≈ 0.52 µM) | 2 (≈ 4.16 µM) | 4 (≈ 8.32 µM) | 0.064 (≈ 0.133 µM) | 8 (≈ 16.6 µM) | 4 (≈ 8.32 µM) | 1 (≈ 2.08 µM) | 0.06 (≈ 0.125 µM) | 1 (≈ 2.08 µM) | – | – | –
CO/N=C(\C(=O)N[C@@H]1C(=O)N2C(C(=O)O)=C(COC(C)=O)CS[C@H]12)c1csc(N)n1 [CEFOTAXIME] | 1 (≈ 2.2 µM) | 4 (≈ 8.78 µM) | 0.5 (≈ 1.1 µM) | 64 (≈ 141 µM) | 128 (≈ 281 µM) | 4 (≈ 8.78 µM) | 8 (≈ 17.6 µM) | 32 (≈ 70.3 µM) | 64 (≈ 141 µM) | 128 (≈ 281 µM) | 0.06 (≈ 0.132 µM) | 4 (≈ 8.78 µM) | 16 (≈ 35.1 µM) | 256 (≈ 562 µM) | –
CO[C@@]1(NC(=O)Cc2cccs2)C(=O)N2C(C(=O)O)=C(COC(N)=O)CS[C@@H]21 [CEFOXITIN] | 2 (≈ 4.68 µM) | 512 (≈ 1200 µM) | 128 (≈ 299 µM) | 512 (≈ 1200 µM) | > 512 | 256 (≈ 599 µM) | 32 (≈ 74.9 µM) | > 512 | > 512 | 128 (≈ 299 µM) | 2 (≈ 4.68 µM) | 256 (≈ 599 µM) | 512 (≈ 1200 µM) | > 512 | –
CC(C)(O/N=C(\C(=O)N[C@@H]1C(=O)N2C(C(=O)[O-])=C(C[n+]3ccccc3)CS[C@H]12)c1csc(N)n1)C(=O)O [CEFTAZIDIME] | 8 (≈ 14.6 µM) | 8 (≈ 14.6 µM) | 1 (≈ 1.83 µM) | 128 (≈ 234 µM) | 256 (≈ 468 µM) | 16 (≈ 29.3 µM) | 64 (≈ 117 µM) | 512 (≈ 937 µM) | > 512 | 256 (≈ 468 µM) | 0.06 (≈ 0.11 µM) | 4 (≈ 7.32 µM) | 64 (≈ 117 µM) | > 512 | –
CO/N=C(\C(=O)N[C@@H]1C(=O)N2C(C(=O)O)=C(COC(N)=O)CS[C@H]12)c1ccco1 [CEFUROXIME] | 1 (≈ 2.36 µM) | 512 (≈ 1210 µM) | 128 (≈ 302 µM) | 512 (≈ 1210 µM) | > 512 | 128 (≈ 302 µM) | 128 (≈ 302 µM) | > 512 | > 512 | 128 (≈ 302 µM) | 1 (≈ 2.36 µM) | 32 (≈ 75.4 µM) | 256 (≈ 603 µM) | > 512 | –
C[C@@H](O)[C@H]1C(=O)N2C(C(=O)O)=C(S[C@@H]3CN[C@H](C(=O)Nc4cccc(C(=O)O)c4)C3)[C@H](C)[C@H]12 [ERTAPENEM] | 0.006 (≈ 0.0126 µM) | 2 (≈ 4.21 µM) | 0.064 (≈ 0.135 µM) | 0.016 (≈ 0.0336 µM) | 16 (≈ 33.6 µM) | 2 (≈ 4.21 µM) | 0.012 (≈ 0.0252 µM) | 4 (≈ 8.41 µM) | 256 (≈ 538 µM) | 0.064 (≈ 0.135 µM) | 0.006 (≈ 0.0126 µM) | 1 (≈ 2.1 µM) | 0.032 (≈ 0.0673 µM) | 256 (≈ 538 µM) | –
C[C@@H](O)[C@H]1C(=O)N2C(C(=O)O)=C(SCCNC=N)C[C@H]12 [IMIPENEM ANHYDROUS] | – | 0.5 (≈ 1.67 µM) | 0.125 (≈ 0.418 µM) | – | 2 (≈ 6.68 µM) | 0.5 (≈ 1.67 µM) | – | 0.5 (≈ 1.67 µM) | 16 (≈ 53.4 µM) | 0.5 (≈ 1.67 µM) | – | – | 0.25 (≈ 0.835 µM) | 32 (≈ 107 µM) | kcat [1]: < 0.001 s⁻¹; kcat/Km [2]: 7000 M⁻¹ s⁻¹; Km [3]: 3 µM; kcat [3]: 0.02 s⁻¹; kcat/Km [4]: 2000 M⁻¹ s⁻¹; Km [5]: 1 µM; kcat [5]: 0.04 s⁻¹; kcat [6]: < 0.001 s⁻¹; kcat/Km [7]: 300 M⁻¹ s⁻¹; kcat/Km [9]: 40000 M⁻¹ s⁻¹; Km [10]: 35 µM; kcat [10]: 0.08 s⁻¹; Km [12]: 35 µM; kcat [12]: 0.01 s⁻¹
C[C@@H](O)[C@H]1C(=O)N2C(C(=O)O)=C(S[C@@H]3CN[C@H](C(=O)N(C)C)C3)[C@H](C)[C@H]12 [MEROPENEM] | 0.032 (≈ 0.0834 µM) | 0.032 (≈ 0.0834 µM) | 0.032 (≈ 0.0834 µM) | 0.032 (≈ 0.0834 µM) | 1 (≈ 2.61 µM) | 0.5 (≈ 1.3 µM) | 0.032 (≈ 0.0834 µM) | 0.75 (≈ 1.96 µM) | 4 (≈ 10.4 µM) | 0.064 (≈ 0.167 µM) | 0.032 (≈ 0.0834 µM) | 0.032 (≈ 0.0834 µM) | 0.125 (≈ 0.326 µM) | 8 (≈ 20.9 µM) | –
